Assay results from different studies.

SMILES | cell line | test | setting | quantity | value
Cc1cc(C)cc(COc2cc3c(cc2OCc2cc(C)cc(C)c2)[C@H]2C[C@](O)(Cc4cn(-c5ccc(S(=O)(=O)F)cc5)nn4)C[C@H](C)N2CC3)c1 | PC-3 | cell growth or viability, MTT | – | IC50 | 392 nM
COc1ccc(C(=O)c2c[nH]c3ncc(-c4ccc(N5CCN(S(C)(=O)=O)CC5)nc4)cc23)cc1 | A549 | cell growth or viability, MTT | 10 µM, 48 h | viability | 80.2%
O=C1C=CC(=O)c2ccccc21 | HFF-1 | cell growth or viability, MTT | 48 h | IC50 | 26700 nM
Nc1nc2c(c(=O)[nH]1)C[C@@H](CCc1ccc(C(=O)N[C@@H](CCC(=O)O)C(=O)O)cc1)CN2 | R2/PCFT4 | cell growth or viability | 96 h, pH 7.2 | IC50 | 248 nM
Cc1cc(C)cc(COc2cc3c(cc2OCc2cc(C)cc(C)c2)[C@H]2C[C@](O)(Cc4cn(CC(=O)Nc5ccc(S(=O)(=O)F)cc5)nn4)C[C@H](C)N2CC3)c1 | PC-3 | cell growth or viability, MTT | – | IC50 | 1330 nM
CC(C)(C)OC(=O)N1CCN(c2ccc(-c3cnc4[nH]cc(C(=O)c5ccc(F)cc5)c4c3)cn2)CC1 | A549 | cell growth or viability, MTT | 10 µM, 48 h | viability | 76.3%
CNC(=O)c1cc(Oc2ccc(NC(=O)Nc3cc(C(C)(C)C)nn3-c3ccc4ncccc4c3)c(F)c2)ccn1 | HUVEC | cell migration | – | IC50 | 0.022 nM
CCCCCCCCc1ccc(C(=O)Nc2ccccc2C(=O)OCC)cc1 | PC-3 | cell growth or viability, MTT | 72 h | IC50 | > 100000 nM
O=C(c1ccc(F)cc1)c1c[nH]c2ncc(-c3ccnc(N4CCOCC4)c3)cc12 | A549 | cell growth or viability, MTT | 10 µM, 48 h | viability | 94.1%
CC(=O)O[C@H]1C[C@H](O[C@H]2[C@@H](O)C[C@H](O[C@H]3[C@@H](O)C[C@H](O[C@H]4CC[C@@]5(C)[C@H](CC[C@@H]6[C@@H]5C[C@@H](O)[C@]5(C)[C@@H](C7=CC(=O)OC7)CC[C@]65O)C4)O[C@@H]3C)O[C@@H]2C)O[C@H](C)[C@H]1O[C@@H]1O[C@H](CO)[C@@H](O)[C@H](O)[C@H]1O | A549 | cell growth or viability, MTT | 5 µM, 24 h | inhibition | 74.8%
O=C(O)CCn1cc(C(=O)c2ccc(F)cc2)c2cc(-c3ccc(N4CCNCC4)nc3)cnc21 | A549 | cell growth or viability, MTT | 10 µM, 48 h | viability | 88.5%
N[C@@H](Cc1ccc(N(CCCl)CCCl)cc1)C(=O)O | PC-3 | cell growth or viability, CCK-8 | 48 h | IC50 | > 50000 nM
Nc1nc2sc(CCCCc3ccc(C(=O)N[C@@H](CCC(=O)O)C(=O)O)cc3)cc2c(=O)[nH]1 | R2/PCFT4 | cell growth or viability | 96 h, pH 7.2 | IC50 | > 1000 nM
CCC(=O)Oc1cccc2c1C(=O)C=CC2=O | HFF-1 | cell growth or viability, MTT | 48 h | IC50 | 7800 nM
CN1CCN(c2ccc(-c3cnc4[nH]cc(C(=O)c5ccc(F)cc5)c4c3)cc2)CC1 | A549 | cell growth or viability, MTT | 10 µM, 48 h | viability | 73%
O=C(O)CCCc1ccc(N(CCCl)CCCl)cc1 | PC-3 | cell growth or viability, CCK-8 | 48 h | IC50 | > 50000 nM
C[C@@H]1C[C@@H]([C@H](O)CC2CC(=O)NC(=O)C2)C(=O)[C@@H](C)C1 | NIH3T3 | cell growth or viability, MTT | 24 h | IC50 | 800 nM
